{"source": "PubChem BioAssay", "note": "For part of these data: Potency and affinity values are given separately. The source made the active and inactive calls.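 The calls were made as follows, unless noted: active = active in primary screen and both duplicates, each dropping signal beyond three positive-control SD with fluorescence still positive; inactive = the rest.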", "data": [{"target": "Short transient receptor potential channel 4 (Mus musculus) (UniProt Q9QUQ5)", "sequence (Q9QUQ5 whole entry, looked up)": "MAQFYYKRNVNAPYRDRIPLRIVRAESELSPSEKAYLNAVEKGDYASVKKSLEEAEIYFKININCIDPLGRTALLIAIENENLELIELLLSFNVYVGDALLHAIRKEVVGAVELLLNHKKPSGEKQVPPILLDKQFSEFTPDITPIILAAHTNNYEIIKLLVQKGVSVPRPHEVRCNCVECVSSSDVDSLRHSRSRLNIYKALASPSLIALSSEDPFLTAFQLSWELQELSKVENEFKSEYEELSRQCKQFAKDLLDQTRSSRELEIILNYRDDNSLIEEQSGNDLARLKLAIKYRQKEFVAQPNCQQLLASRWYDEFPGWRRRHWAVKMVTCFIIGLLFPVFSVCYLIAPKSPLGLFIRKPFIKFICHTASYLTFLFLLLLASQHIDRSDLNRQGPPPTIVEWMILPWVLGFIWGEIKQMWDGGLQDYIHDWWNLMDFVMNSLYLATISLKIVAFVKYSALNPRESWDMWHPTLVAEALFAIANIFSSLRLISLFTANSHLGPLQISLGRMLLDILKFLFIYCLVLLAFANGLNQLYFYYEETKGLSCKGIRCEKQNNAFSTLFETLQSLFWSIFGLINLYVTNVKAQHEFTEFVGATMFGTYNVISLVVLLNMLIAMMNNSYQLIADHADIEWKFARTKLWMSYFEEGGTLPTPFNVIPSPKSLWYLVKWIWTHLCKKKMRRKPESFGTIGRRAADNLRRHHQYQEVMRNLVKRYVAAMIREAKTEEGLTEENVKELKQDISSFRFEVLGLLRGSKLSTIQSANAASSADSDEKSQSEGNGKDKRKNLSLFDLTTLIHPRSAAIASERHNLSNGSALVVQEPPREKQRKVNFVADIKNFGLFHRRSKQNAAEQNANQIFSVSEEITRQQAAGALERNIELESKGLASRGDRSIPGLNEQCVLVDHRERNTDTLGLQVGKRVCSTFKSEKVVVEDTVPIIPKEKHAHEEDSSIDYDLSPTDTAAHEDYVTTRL", "test": "TRPC4 positive allosteric modulators, dose response, cell-based, HEK293 TRPC4/mu-opioid, Fluo-4 calcium, EC20 DAMGO (AID 434941;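 active = earlier screen potentiator hit that boosts the TRPC4 ion channel at some dose, with a dose response; inactive = no potentiation, no dose response, or not a prior hit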;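 also: calcium entry triggered by an EC20 dose of DAMGO at the co-expressed mu-opioid receptor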)", "conditions": "HEK293 TRPC4/mu-opioid cells, Fluo-4 calcium fluorescence; series mostly up to 20 µM", "values": [{"molecule": "CC(C)C(NC(=O)c1ccc(C(C)(C)C)cc1)C(=O)NCC(c1ccccc1)N(C)C", "note": "(stereo not drawn)", "outcome": "inactive"}, {"molecule": "CN(C)CCCN(C(=O)c1ccc(S(=O)(=O)N2CCCC2)cc1)c1nc2c(F)cc(F)cc2s1", "outcome": "inactive"}, {"molecule": "CCC1CCCCN1CCN1C(=O)C2C(C(=O)Nc3ccc(OC)cc3)C3C=CC2(O3)C1C(=O)NC1CCCCC1", "note": "(stereo not drawn)", "outcome": "inactive"}, {"molecule": "Cc1cc(Nc2ccc(C)c(C)c2)c2ccccc2n1", "outcome": "inactive"}, {"molecule": "CCCc1nc2ccccc2n1Cc1ccccc1OC", "outcome": "inactive"}, {"molecule": "CCCCOc1ccc(Nc2cc(Cl)ccc2C(=O)O)cn1", "outcome": "inactive"}, {"molecule": "N#Cc1c(N)sc2c1CCCCCC2", "outcome": "inactive"}, {"molecule": "Cc1cc(OCc2cc(C(=O)NCCN3CCCCC3CO)no2)cc(C)c1Cl", "note": "(stereo not drawn)", "outcome": "inactive"}, {"molecule": "Cc1cccc(C)c1-n1cccc1/C=C1\\SC(=S)N(c2cccc(C(=O)O)c2)C1=O", "outcome": "inactive"}, {"molecule": "Clc1ccc(COc2ccccc2CNCc2cccnc2)cc1", "outcome": "inactive"}, {"molecule": "C=CCOc1ccc(C2CC(C)=NN2c2ccccc2)cc1", "note": "(stereo not drawn)", "outcome": "inactive"}, {"molecule": "CCCCN=C(Nc1ccc(Cl)cc1)c1cccnc1", "outcome": "inactive"}, {"molecule": "OCc1ccccc1CNCc1ccccc1", "outcome": "inactive"}, {"molecule": "Cc1ccc(Nc2cc(C)nc3ccc(C)cc23)cc1", "outcome": "inactive"}, {"molecule": "C=CCSc1nnc2n(-c3ccccc3OC)c(=O)c3c4c(sc3n12)CCC4", "outcome": "inactive"}, {"molecule": "Cc1ccc(NC(=O)CN2CCc3ccccc3C2)cc1F", "outcome": "inactive"}, {"molecule": "c1ccc(CN2CCN(Cc3c[nH]c4ccccc34)CC2)cc1", "outcome": "inactive"}, {"molecule": "OCCNc1nc2ccccc2n1CCN1CCCCC1", "outcome": "inactive"}, {"molecule": "COc1ccc(NC(=O)c2c[nH]n3c(=O)cc(C4CCN(C(=O)OC(C)(C)C)CC4)nc23)cc1Cl", "outcome": "inactive"}, {"molecule": "CC1CCCN1CC#CC(O)(c1ccccc1)c1ccccc1", "note": "(stereo not drawn)", "outcome": "inactive"}, {"molecule": "CCOC(=O)c1c(N)sc(C(O)(C(F)(F)F)C(F)(F)F)c1-c1ccccc1", "outcome": "inactive"}, {"molecule": "CCCCN(Cc1ccccc1)C(=O)C1CCN(Cc2sccc2C)CC1", "outcome": "inactive"}, {"molecule": "CCc1ccc2nc3nc(C)cc(C)c3c(N)c2c1", "outcome": "inactive"}, {"molecule": "Cc1ccc(C)c(S(=O)(=O)/N=C2\\C=C(NS(=O)(=O)c3ccccc3)C(=O)c3ccccc32)c1", "outcome": "inactive"}, {"molecule": "Cc1ccn2c(-c3csc(NCc4ccco4)n3)c(C)nc2c1", "outcome": "inactive"}, {"molecule": "CCCCC(=O)N(c1ccc(C(=O)O)cc1)c1nc(-c2ccc(Cl)cc2)c(CC)s1", "outcome": "inactive"}, {"molecule": "CC(=O)c1ccc2c(c1)N(C)c1ccccc1S2", "outcome": "inactive"}, {"molecule": "Cc1ccc2c(c1)N(C(=O)CCC(=O)Nc1ccccc1Br)CC(C)O2", "note": "(stereo not drawn)", "outcome": "inactive"}, {"molecule": "OCC1(CCCc2ccccc2)CCN(Cc2cc(F)ccc2F)CC1", "outcome": "inactive"}, {"molecule": "CC(C)c1ccc(S(=O)(=O)/N=C2\\C=C(NS(=O)(=O)c3ccccc3)C(=O)c3ccccc32)cc1", "outcome": "inactive"}, {"molecule": "Cc1cc(NCc2ccccc2)nc(N2CCOCC2)n1", "outcome": "inactive"}, {"molecule": "CCOc1ccc(NC(=O)c2c[nH]n3c(=O)cc(C4CCN(C(=O)OC(C)(C)C)CC4)nc23)cc1", "outcome": "inactive"}, {"molecule": "COCCn1c(SCc2cc(C(C)=O)ccc2OC)nc2cc(Cl)ccc2c1=O", "outcome": "inactive"}, {"molecule": "CCc1cc(C(c2cccc(OC)c2)N2CCOCC2)c(NC(=O)c2ccccc2)s1", "note": "(stereo not drawn)", "outcome": "inactive"}, {"molecule": "CC(=O)Nc1ccc(S(=O)(=O)NC2=C(N3CCN(Cc4ccccc4)CC3)C(=O)c3ccccc3C2=O)cc1", "outcome": "inactive"}, {"molecule": "COc1ccc(C2=NN(C(=O)c3ccccc3)C(c3ccc(OC)c(OC)c3)C2)c(O)c1", "note": "(stereo not drawn)", "outcome": "inactive"}, {"molecule": "COc1cccc(CNC(=O)CCC2CCCN(Cc3cc(Cl)ccc3O)C2)c1", "note": "(stereo not drawn)", "outcome": "inactive"}, {"molecule": "Cc1c(CN2CCC(n3nccc3NC(=O)CCc3ccccc3)CC2)cnn1C", "outcome": "inactive"}, {"molecule": "CCOC(=O)C(C)Sc1nc2c(c(=O)[nH]c(=O)n2C)n1Cc1ccc(Cl)cc1", "note": "(stereo not drawn)", "outcome": "inactive"}]}, {"target": "Short transient receptor potential channel 6 (Mus musculus) (UniProt Q61143)", "sequence (Q61143 whole entry, looked up)": "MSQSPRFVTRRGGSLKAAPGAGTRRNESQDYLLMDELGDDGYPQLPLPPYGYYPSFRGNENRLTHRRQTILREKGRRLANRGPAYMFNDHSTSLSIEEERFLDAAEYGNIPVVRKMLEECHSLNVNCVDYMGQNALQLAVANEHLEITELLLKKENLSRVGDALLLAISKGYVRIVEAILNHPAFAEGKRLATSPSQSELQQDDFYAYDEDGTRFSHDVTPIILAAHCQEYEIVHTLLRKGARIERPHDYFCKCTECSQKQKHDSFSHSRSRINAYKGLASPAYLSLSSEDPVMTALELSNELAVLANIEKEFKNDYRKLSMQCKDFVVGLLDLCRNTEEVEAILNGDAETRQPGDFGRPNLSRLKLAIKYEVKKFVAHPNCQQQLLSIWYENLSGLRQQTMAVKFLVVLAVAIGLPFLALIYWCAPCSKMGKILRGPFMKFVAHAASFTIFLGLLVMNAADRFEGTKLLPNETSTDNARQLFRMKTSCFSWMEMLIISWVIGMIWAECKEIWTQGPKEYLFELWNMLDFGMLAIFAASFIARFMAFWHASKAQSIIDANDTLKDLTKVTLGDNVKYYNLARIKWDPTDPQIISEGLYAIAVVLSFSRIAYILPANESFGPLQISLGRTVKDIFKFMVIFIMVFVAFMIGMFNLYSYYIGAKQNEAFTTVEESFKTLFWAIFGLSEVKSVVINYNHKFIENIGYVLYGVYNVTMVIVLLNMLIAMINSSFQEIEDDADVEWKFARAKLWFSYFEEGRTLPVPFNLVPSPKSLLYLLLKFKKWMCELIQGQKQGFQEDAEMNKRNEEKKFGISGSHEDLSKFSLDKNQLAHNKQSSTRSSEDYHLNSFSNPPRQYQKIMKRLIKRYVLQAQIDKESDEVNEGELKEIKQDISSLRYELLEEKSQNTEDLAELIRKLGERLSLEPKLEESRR", "test": "inhibition of mouse TRPC6 channel, confirmation, selectivity assay for TRPC4 inhibitor project, cell-based, HEK293, membrane potential dye, duplicate (AID 434948)", "conditions": "HEK293 TRPC6, membrane potential dye fluorescence, at 10 µM, stimulated with maximal-effect acetylcholine; hits give high values", "procedure,_shortened": "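Material – TRPC6-expressing HEK293 cells · Repeats – two replicates · Read-out basis – control-normalized integrated fluorescence ratio · Schedule – 45 min RT dye load, 110 s compound, 110 s agonist read · Reagent – acetylcholine at maximal (ECmax) concentration, added after compound · Detection – kinetic fluorescence of membrane potential dye with 5 s baseline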", "values": [{"molecule": "CC(C)C(NC(=O)c1ccc(C(C)(C)C)cc1)C(=O)NCC(c1ccccc1)N(C)C", "note": "(stereo not drawn)", "outcome": "inactive"}, {"molecule": "CN(C)CCCN(C(=O)c1ccc(S(=O)(=O)N2CCCC2)cc1)c1nc2c(F)cc(F)cc2s1", "outcome": "inactive"}, {"molecule": "CCC1CCCCN1CCN1C(=O)C2C(C(=O)Nc3ccc(OC)cc3)C3C=CC2(O3)C1C(=O)NC1CCCCC1", "note": "(stereo not drawn)", "outcome": "inactive"}, {"molecule": "Cc1cc(Nc2ccc(C)c(C)c2)c2ccccc2n1", "inhibition": "35.5% (active)"}, {"molecule": "CCCc1nc2ccccc2n1Cc1ccccc1OC", "outcome": "inactive"}, {"molecule": "CCCCOc1ccc(Nc2cc(Cl)ccc2C(=O)O)cn1", "outcome": "inactive"}, {"molecule": "N#Cc1c(N)sc2c1CCCCCC2", "outcome": "inactive"}, {"molecule": "Cc1cc(OCc2cc(C(=O)NCCN3CCCCC3CO)no2)cc(C)c1Cl", "note": "(stereo not drawn)", "outcome": "inactive"}, {"molecule": "Cc1cccc(C)c1-n1cccc1/C=C1\\SC(=S)N(c2cccc(C(=O)O)c2)C1=O", "outcome": "inactive"}, {"molecule": "Clc1ccc(COc2ccccc2CNCc2cccnc2)cc1", "outcome": "inactive"}, {"molecule": "C=CCOc1ccc(C2CC(C)=NN2c2ccccc2)cc1", "note": "(stereo not drawn)", "outcome": "inactive"}, {"molecule": "CCCCN=C(Nc1ccc(Cl)cc1)c1cccnc1", "outcome": "inactive"}, {"molecule": "OCc1ccccc1CNCc1ccccc1", "outcome": "inactive"}, {"molecule": "Cc1ccc(Nc2cc(C)nc3ccc(C)cc23)cc1", "inhibition": "35% (active)"}, {"molecule": "C=CCSc1nnc2n(-c3ccccc3OC)c(=O)c3c4c(sc3n12)CCC4", "outcome": "inactive"}, {"molecule": "Cc1ccc(NC(=O)CN2CCc3ccccc3C2)cc1F", "outcome": "inactive"}, {"molecule": "c1ccc(CN2CCN(Cc3c[nH]c4ccccc34)CC2)cc1", "outcome": "inactive"}, {"molecule": "OCCNc1nc2ccccc2n1CCN1CCCCC1", "outcome": "inactive"}, {"molecule": "COc1ccc(NC(=O)c2c[nH]n3c(=O)cc(C4CCN(C(=O)OC(C)(C)C)CC4)nc23)cc1Cl", "outcome": "inactive"}, {"molecule": "CC1CCCN1CC#CC(O)(c1ccccc1)c1ccccc1", "note": "(stereo not drawn)", "inhibition": "13.5% (active)"}, {"molecule": "CCOC(=O)c1c(N)sc(C(O)(C(F)(F)F)C(F)(F)F)c1-c1ccccc1", "outcome": "inactive"}, {"molecule": "CCCCN(Cc1ccccc1)C(=O)C1CCN(Cc2sccc2C)CC1", "outcome": "inactive"}, {"molecule": "CCc1ccc2nc3nc(C)cc(C)c3c(N)c2c1", "inhibition": "27% (active)"}, {"molecule": "Cc1ccc(C)c(S(=O)(=O)/N=C2\\C=C(NS(=O)(=O)c3ccccc3)C(=O)c3ccccc32)c1", "inhibition": "33% (active)"}, {"molecule": "Cc1ccn2c(-c3csc(NCc4ccco4)n3)c(C)nc2c1", "outcome": "inactive"}, {"molecule": "CCCCC(=O)N(c1ccc(C(=O)O)cc1)c1nc(-c2ccc(Cl)cc2)c(CC)s1", "outcome": "inactive"}, {"molecule": "CC(=O)c1ccc2c(c1)N(C)c1ccccc1S2", "outcome": "inactive"}, {"molecule": "Cc1ccc2c(c1)N(C(=O)CCC(=O)Nc1ccccc1Br)CC(C)O2", "note": "(stereo not drawn)", "outcome": "inactive"}, {"molecule": "OCC1(CCCc2ccccc2)CCN(Cc2cc(F)ccc2F)CC1", "outcome": "inactive"}, {"molecule": "CC(C)c1ccc(S(=O)(=O)/N=C2\\C=C(NS(=O)(=O)c3ccccc3)C(=O)c3ccccc32)cc1", "inhibition": "21.5% (active)"}, {"molecule": "Cc1cc(NCc2ccccc2)nc(N2CCOCC2)n1", "outcome": "inactive"}, {"molecule": "CCOc1ccc(NC(=O)c2c[nH]n3c(=O)cc(C4CCN(C(=O)OC(C)(C)C)CC4)nc23)cc1", "outcome": "inactive"}, {"molecule": "COCCn1c(SCc2cc(C(C)=O)ccc2OC)nc2cc(Cl)ccc2c1=O", "outcome": "inactive"}, {"molecule": "CCc1cc(C(c2cccc(OC)c2)N2CCOCC2)c(NC(=O)c2ccccc2)s1", "note": "(stereo not drawn)", "outcome": "inactive"}, {"molecule": "CC(=O)Nc1ccc(S(=O)(=O)NC2=C(N3CCN(Cc4ccccc4)CC3)C(=O)c3ccccc3C2=O)cc1", "inhibition": "30% (active)"}, {"molecule": "COc1ccc(C2=NN(C(=O)c3ccccc3)C(c3ccc(OC)c(OC)c3)C2)c(O)c1", "note": "(stereo not drawn)", "outcome": "inactive"}, {"molecule": "COc1cccc(CNC(=O)CCC2CCCN(Cc3cc(Cl)ccc3O)C2)c1", "note": "(stereo not drawn)", "outcome": "inactive"}, {"molecule": "Cc1c(CN2CCC(n3nccc3NC(=O)CCc3ccccc3)CC2)cnn1C", "outcome": "inactive"}, {"molecule": "CCOC(=O)C(C)Sc1nc2c(c(=O)[nH]c(=O)n2C)n1Cc1ccc(Cl)cc1", "note": "(stereo not drawn)", "outcome": "inactive"}]}]}
